{
  "source": "ChEMBL document CHEMBL3856209",
  "about": "“Novel pyrazolopyridine derivatives as potential angiogenesis inhibitors: Synthesis, biological evaluation and transcriptome-based mechanistic analysis” (Eur J Med Chem, 2016)",
  "type_in_all_cases": "functional, Homo sapiens",
  "key": {"[1]": {"tested_on": "HUVEC", "test": "Effect on ELMOD1 gene expression in serum-starved HUVEC after 6 hrs by microarray analysis relative to control", "summary_of_the_method": "(§1)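 Confluent, serum-starved HUVEC (pooled from 3–5 donors, passage ≤4) treated with 2 μM compound or vehicle with 2.5% FBS for 6 h or 24 h. Total RNA hybridized to Illumina Human-HT12 arrays. Data were background-corrected, vst-transformed and rsn-normalized. Hits called by moderated paired t-test versus DMSO-treated cells, p < 0.05 and log2 fold change >|0.5|.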"}, "[2]": {"tested_on": "HUVEC", "test": "Effect on CKS2 gene expression in serum-starved HUVEC after 6 hrs by microarray analysis relative to control", "summary_of_the_method": "as §1"}, "[3]": {"tested_on": "HUVEC", "test": "Effect on FAM213A gene expression in serum-starved HUVEC after 6 hrs by microarray analysis relative to control", "summary_of_the_method": "(§2)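 Confluent serum-starved HUVEC (primary, pooled from 3–5 donors, passage ≤4) treated with 2 μM compound or DMSO vehicle in 2.5% FBS for 6 h or 24 h. Total RNA hybridized to Illumina Human-HT12 arrays, background-corrected, vst-transformed and rsn-normalized. Differential expression versus DMSO by moderated paired t-test (p < 0.05, |log2 fold change| > 0.5).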"}, "[4]": {"tested_on": "HUVEC", "test": "Effect on CDK1 gene expression in serum-starved HUVEC after 24 hrs by microarray analysis relative to control", "summary_of_the_method": "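Serum-starved confluent HUVEC treated with 2 μM compound or DMSO in 2.5% FBS for 6 h or 24 h; RNA hybridized to Illumina Human-HT12 arrays. Data background-corrected, vst-transformed and rsn-normalized. Differential probes called by moderated paired t-test (limma) at p < 0.05 and log2 fold change >|0.5| vs DMSO.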"}, "[5]": {"tested_on": "HUVEC", "test": "Effect on MYO10 gene expression in serum-starved HUVEC after 6 hrs by microarray analysis relative to control"}, "[6]": {"tested_on": "HUVEC", "test": "Effect on HAVCR2 gene expression in serum-starved HUVEC after 24 hrs by microarray analysis relative to control", "summary_of_the_method": "as §2"}},
  "data": [
    {"smiles": "COc1ccc(Cn2nc(-c3ccccc3)c3cc(Cl)nc(N4CCNCC4)c32)cc1", "values": [
      {"measurement": "log2FC", "setting": "[1]", "result": -0.1337},
      {"measurement": "log2FC", "setting": "[2]", "result": 0.2477}
    ]},
    {"smiles": "COc1ccc(Cn2nc(-c3ccccc3)c3cc(Nc4ccc(N5CCN(C)CC5)cc4)nc(N4CCN(C)CC4)c32)cc1", "values": [
      {"measurement": "fold change (FC)", "setting": "[3]", "result": -0.0934},
      {"measurement": "log2FC", "setting": "[4]", "result": -0.5092},
      {"measurement": "fold change (FC)", "setting": "[5]", "result": -0.0407},
      {"measurement": "fold change (FC)", "setting": "[6]", "result": -0.7422}
    ]}
  ]
}
